Key:
L1210 [1] = assay: In vitro for its inhibitory activity against murine L1210 leukemia; Inactive; assay type: functional, cell-based, Mus musculus
P388 leukemia (mouse) = assay: Net log value for P388 leukemia cell kill in mice was determined
P388 [2] = assay: Percentage T/C survival (treated vs control) against P388 leukemia (day 30 surv); assay type: functional, Mus musculus
Procedure, shortened: (§1)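 P388 leukemia in mice, drug given ip on days 1-5 (Q01D×5, IP/IP, NCI testing protocol). Optimum response taken over doses, expressed as mg/kg per injection. Read-outs are %T/C survival and net log cell kill (Schabel method). Cured mice are included in the %T/C and net kill calculations.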

P388 [3] = assay: In vivo for the optimal dose for activity against P388 leukemia per injection; assay type: functional, Mus musculus; procedure, shortened: as §1
L1210 [4] = assay: In vitro for its inhibitory activity against murine L1210 leukemia; assay type: functional, cell-based; settings: Mus musculus
Mus musculus [5] = assay: The compound was evaluated in vivo for the optimal dose for activity against murine B-16 melanoma; assay type: functional
Procedure, shortened: (§2)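 Murine B-16 melanoma in vivo. Optimal dose given as mg/kg per injection. Response is % T/C survival, with day-60 survivors reported as number per group (of 10 or 6).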

Mus musculus [6] = species on record: Mus musculus; assay: % T/C survival against murine B-16 melanoma (day 60 surv); assay type: functional; procedure, shortened: as §2
Mus musculus [7] = assay: The compound was evaluated in vivo for the optimal dose for activity against of B-16 leukemia per injection; assay type: functional; settings: in the assay text read “B-16 melanoma” for “B-16 leukemia”; procedure, shortened: as §2

SMILES	IC50 (L1210 [1])	IC50 (L1210 [4])	Net log cell kill (P388 leukemia (mouse))	T/C (P388 [2])	Dose (P388 [3])	Dose (Mus musculus [5])	T/C (Mus musculus [6])	Dose (Mus musculus [7])
CCN(CC)CCn1nc2c3c(c(N)ccc31)Sc1c(OC)cccc1-2.Cl	Not Active	–	-1.5	109%	25 mg/kg	–	–	–
CCN(CC)CCn1nc2c3c(c(NCCN4CCOC4=O)ccc31)Sc1ccc(OC)cc1-2.Cl.O	Not Active	–	6	220%	100 mg/kg	–	–	–
CCN(CC)CCn1nc2c3c(c(NCCNCCO)ccc31)Sc1ccc(OC)cc1-2.Cl	–	200 nM	3.2	–	25 mg/kg	–	–	–
Cl.Nc1ccc2c3c(nn2CCNCCO)-c2ccccc2Sc13.O	–	–	4.3	188%	25 mg/kg	25 mg/kg	259%	–
CCN(CC)CCn1nc2c3c(c(N)ccc31)Sc1cccc(OC)c1-2	–	2000 nM	–	–	–	–	–	–
O=C1OCCN1CCNc1ccc2c3c(nn2CCNCCO)-c2ccccc2Sc13	–	540 nM	–	–	–	–	–	–
Cl.O.O=S1(=O)c2ccccc2-c2nn(CCNCCO)c3ccc(NCCNCCO)c1c23	Not Active	–	2.5	168%	200 mg/kg	–	–	–
CN(C)CCCn1nc2c3c(c(N)ccc31)Sc1ccccc1-2.Cl.O	–	2000 nM	4	197%	100 mg/kg	–	–	–
Cl.NCCn1nc2c3c(c(N)ccc31)Sc1ccccc1-2	–	100 nM	3.1	181%	12.5 mg/kg	–	–	–
CC(=O)OCCN(CCn1nc2c3c(c(N)ccc31)Sc1ccccc1-2)C(C)=O.Cl	Not Active	–	-1.3	117%	400 mg/kg	–	–	–
Br.CCN(CC)CCn1nc2c3c(c(NCCNCCO)ccc31)Sc1c(O)ccc(O)c1-2	Not Active	–	0.1	–	50 mg/kg	–	–	–
Br.Nc1ccc2c3c(nn2CCNCCO)-c2cc(O)ccc2Sc13	–	23 nM	4.2	192%	3.1 mg/kg	–	–	–
CCN(CC)CCn1nc2c3c(c(Cl)ccc31)S(=O)(=O)c1ccccc1-2	–	2200 nM	–	–	–	–	–	–
CCN(CC)CCn1nc2c3c(c(NCCN4C(=O)c5ccccc5C4=O)ccc31)Sc1c(OC)cccc1-2	Not Active	–	-1.5	107%	12.5 mg/kg	–	–	–
CCN(CC)CCn1nc2c3c(c(NC(=O)CNC(=O)OC(C)(C)C)ccc31)Sc1cc(OC)ccc1-2	Not Active	–	–	–	–	–	–	–
CCN(CC)CCn1nc2c3c(c(NCCNC(=O)OC(C)(C)C)ccc31)Sc1cccc(OC)c1-2	Not Active	–	–	–	–	–	–	–
CCN(CC)CCn1nc2c3c(c(Cl)ccc31)[S+]([O-])c1ccccc1-2 (stereo not given)	Not Active	–	–	–	–	–	–	–
O=S1(=O)c2ccccc2-c2nn(CCNCCO)c3ccc(Cl)c1c23	–	920 nM	–	–	–	–	–	–
CC(=O)NCCn1nc2c3c(c(NCCN4CCOC4=O)ccc31)Sc1ccccc1-2	Not Active	–	-1.6	100%	12.5 mg/kg	–	–	–
CCN(CC)CCn1nc2c3c(c(NCCNC(=O)OC(C)(C)C)ccc31)Sc1cc(OC)ccc1-2	Not Active	–	–	93%	6.3 mg/kg	–	–	–
CCN(CC)CCNc1ccc2c3c(nn2CCN(CC)CC)-c2ccccc2S(=O)(=O)c13	Not Active	–	-1.6	101%	12.5 mg/kg	–	–	–
COc1cccc2c1C(=O)c1c(O)c3c(c(O)c1C2=O)C[C@@](O)(C(=O)CO)C[C@@H]3O[C@H]1C[C@H](N)[C@H](O)[C@H](C)O1 [DOXORUBICIN]	–	–	–	232%	2 mg/kg	1 mg/kg	434%	–
O=C1c2c(O)ccc(O)c2C(=O)c2c(NCCNCCO)ccc(NCCNCCO)c21 [MITOXANTRONE]	–	–	–	291%	1.25 mg/kg	0.6 mg/kg	265%	–

Second part, led by results:

IC50 (L1210 [1])	IC50 (L1210 [4])	SMILES	Net log cell kill (P388 leukemia (mouse))	T/C (P388 [2])	Dose (P388 [3])	Dose (Mus musculus [5])	T/C (Mus musculus [6])	Dose (Mus musculus [7])
–	28 nM	CCN(CC)CCn1nc2c3c(c(NCCNCCO)ccc31)Sc1ccccc1-2.Cl.O	> 6.8	280%	12.5 mg/kg	12 mg/kg	273%	–
Not Active	–	CCN(CC)CCn1nc2c3c(c(N)ccc31)Sc1cc(OC)ccc1-2.Cl.O	–	–	–	–	–	–
–	4.3 nM	CCN(CC)CCn1nc2c3c(c(NCCN4CCOC4=O)ccc31)Sc1ccc(O)cc1-2.Cl.O	–	–	12.5 mg/kg	–	–	–
–	4.8 nM	CCN(CC)CCn1nc2c3c(c(NCCNCCO)ccc31)Sc1ccc(O)cc1-2.Cl.O	4.5	200%	1.5 mg/kg	1.5 mg/kg	183%	–
–	1200 nM	CCN(CC)CCn1nc2c3c(c(NCCN)ccc31)S(=O)(=O)c1ccccc1-2.Cl.O	1.8	159%	100 mg/kg	–	–	–
–	63 nM	CN(C)CCn1nc2c3c(c(N)ccc31)Sc1ccccc1-2.Cl.O	1.8	165%	12.5 mg/kg	–	–	–
–	210 nM	CCN(CC)CCn1nc2c3c(c(NCCN)ccc31)Sc1ccc(OC)cc1-2.Cl.O	3.9	–	12.5 mg/kg	–	–	–
–	2.6 nM	CCN(CC)CCn1nc2c3c(c(NCCN)ccc31)Sc1ccc(O)cc1-2.Cl.O	–	186%	0.8 mg/kg	–	–	–
–	22 nM	Cl.NCCn1nc2c3c(c(NCCNCCO)ccc31)Sc1ccccc1-2	> 6.7	233%	12.5 mg/kg	–	–	–
–	1500 nM	CCN(CC)CCn1nc2c3c(c(N)ccc31)Sc1ccc(OC)cc1-2.Cl	1.4	–	50 mg/kg	–	–	–
–	11 nM	CCN(CC)CCn1nc2c3c(c(N)ccc31)Sc1ccc(O)cc1-2.Cl.O	> 6.7	–	6.3 mg/kg	1.8 mg/kg	264%	–
–	61 nM	CCN(CC)CCn1nc2c3c(c(N)ccc31)Sc1cccc(O)c1-2	–	–	–	–	–	–
–	240 nM	CCN(CC)CCNc1ccc2c3c(nn2CCNCCO)-c2ccccc2Sc13.Cl.O	0.5	–	25 mg/kg	–	–	–
–	15 nM	CN(C)CCn1nc2c3c(c(NCCN)ccc31)Sc1ccccc1-2.Cl.O	> 6.7	270%	12.5 mg/kg	–	–	–
–	71 nM	CCN(CC)CCn1nc2c3c(c(NCCN)ccc31)Sc1cc(O)ccc1-2.Cl.O	–	280%	6.3 mg/kg	7.5 mg/kg	281%	–
Not Active	–	CCN(CC)CCn1nc2c3c(c(NCCN)ccc31)Sc1c(O)cccc1-2.Cl.O	-0.9	122%	6.3 mg/kg	–	–	–
–	50 nM	CCN(CC)CCNc1ccc2c3c(nn2CCN(CC)CC)-c2ccccc2Sc13.Cl	1.6	–	25 mg/kg	–	–	–
Not Active	–	CC(=O)NCCn1nc2c3c(c(N)ccc31)Sc1ccccc1-2.Cl	-1.7	100%	100 mg/kg	–	–	–
–	260 nM	CCN(CC)CCn1nc2c3c(c(NCCCN)ccc31)Sc1ccccc1-2.Cl.O	> 6.6	262%	50 mg/kg	–	–	–
–	140 nM	CCN(CC)CCn1nc2c3c(c(NC(=O)CN)ccc31)Sc1cc(O)ccc1-2.Cl.O	–	195%	100 mg/kg	–	–	–
–	15 nM	CCN(CC)CCn1nc2c3c(c(NC(=O)CN)ccc31)Sc1ccccc1-2.Cl.O	2.4	184%	20 mg/kg	–	–	–
–	27 nM	CN(C)CCCn1nc2c3c(c(NCCN)ccc31)Sc1ccccc1-2.Cl.O	> 6.7	–	12.5 mg/kg	–	–	–
Not Active	–	CCN(CC)CCn1nc2c3c(c(NCCN)ccc31)Sc1cc(OC)ccc1-2.Cl.O	-0.4	133%	25 mg/kg	–	–	–
–	190 nM	CCN(CC)CCn1nc2c3c(c(N)ccc31)Sc1cc(O)ccc1-2	–	–	–	–	–	–
–	48 nM	Br.CCN(CC)CCn1nc2c3c(c(NCCN)ccc31)Sc1cccc(O)c1-2	2.8	177%	12.5 mg/kg	–	–	–
–	30 nM	Br.CCN(CC)CCn1nc2c3c(c(NCCN)ccc31)Sc1ccccc1-2	> 6.6	–	12.5 mg/kg	–	159%	6.3 mg/kg
–	810 nM	CCN(CC)CCn1nc2c3c(c(NCCN4CCOC4=O)ccc31)Sc1ccccc1-2	6	–	100 mg/kg	–	–	–
–	100 nM	CCN(CC)CCn1nc2c3c(c(N)ccc31)Sc1ccccc1-2	2.2	–	25 mg/kg	12 mg/kg	112%	–

— ChEMBL document CHEMBL1124226, “Benzothiopyranoindazoles, a new class of chromophore modified anthracenedione anticancer agents. Synthesis and activity against murine leukemias” (J Med Chem, 1988)
